Experimental data published in ChEMBL document CHEMBL4014306, “Pyrazolopyrimidines as Potent Stimulators for Transient Receptor Potential Canonical 3/6/7 Channels” (J Med Chem, 2017).

Legend:
Format in all cases: cell-based
[1] = biological target: T1, Short transient receptor potential channel 4 (Mus musculus) (UniProt Q9QUQ5); test: Inhibition of mouse TRPC4beta expressed in HEK293 cells co-expressing MOR assessed as decrease in DAMGO-evoked membrane depolarization at 22 uM preincubated for 2 mins followed by DAMGO addition measured for 2.5 mins by FLIPR membrane potential dye-based fluorescence assay relative to control
T1 sequence (whole entry): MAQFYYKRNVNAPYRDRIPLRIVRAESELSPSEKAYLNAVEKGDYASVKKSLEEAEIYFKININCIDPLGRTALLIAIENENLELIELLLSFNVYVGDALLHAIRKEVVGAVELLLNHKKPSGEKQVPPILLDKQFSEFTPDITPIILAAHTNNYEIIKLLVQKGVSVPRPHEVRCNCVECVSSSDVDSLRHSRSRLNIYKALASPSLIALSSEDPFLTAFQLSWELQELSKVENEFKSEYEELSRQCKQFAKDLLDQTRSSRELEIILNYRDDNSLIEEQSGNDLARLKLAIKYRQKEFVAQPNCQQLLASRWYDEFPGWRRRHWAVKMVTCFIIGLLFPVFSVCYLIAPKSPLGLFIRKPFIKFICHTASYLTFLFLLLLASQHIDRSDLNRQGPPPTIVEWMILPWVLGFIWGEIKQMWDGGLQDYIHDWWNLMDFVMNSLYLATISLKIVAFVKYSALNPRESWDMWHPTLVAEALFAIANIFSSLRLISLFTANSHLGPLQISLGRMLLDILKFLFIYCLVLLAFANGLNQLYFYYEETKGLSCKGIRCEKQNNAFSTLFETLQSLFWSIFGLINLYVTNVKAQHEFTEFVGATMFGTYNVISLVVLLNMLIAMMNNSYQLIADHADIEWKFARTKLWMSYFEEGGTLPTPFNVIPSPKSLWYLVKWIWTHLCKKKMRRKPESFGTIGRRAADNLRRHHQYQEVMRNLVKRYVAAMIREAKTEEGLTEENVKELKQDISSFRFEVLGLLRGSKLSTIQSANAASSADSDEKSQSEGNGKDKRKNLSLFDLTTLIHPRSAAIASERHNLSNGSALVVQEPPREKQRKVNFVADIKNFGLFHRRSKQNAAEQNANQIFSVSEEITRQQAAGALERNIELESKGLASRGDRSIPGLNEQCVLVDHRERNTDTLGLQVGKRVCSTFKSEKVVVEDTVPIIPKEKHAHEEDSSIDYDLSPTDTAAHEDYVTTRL
Procedure, shortened: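 Same TRP panel as for the stimulation tests, with FMP dye for TRPC4 and M5 and Fluo8-AM for TRPA1, V1 and M8. Compound applied for 2 min before the channel agonist (TRPC4: 1 μM DAMGO). Inhibition of the agonist response measured on a FlexStation at 32 °C.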

HEK293 [2] = test: Induction of membrane potential depolarization in HEK293 cells measured for 2.5 mins by FLIPR assay; conditions: human, hek293, 2.5 min
Procedure, shortened: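 Parental HEK293 cells on a FlexStation at 32 °C, loaded with Fluo4-AM or FMP dye, in 2 mM Ca2+ extracellular saline, pH 7.4. Compound added and fluorescence read as F/F0.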

HEK293 [3] = test: Induction of intracellular calcium level in HEK293 cells at 30 uM measured for 2.5 mins by Fluo-4-AM dye based FLIPR assay; conditions: human, hek293, 2.5 min
[4] = biological target: T2, Short transient receptor potential channel 6 (Mus musculus) (UniProt Q61143); test: (§1) Agonist activity at mouse TRPC6 expressed in HEK293 cells co-expressing Gq11-PLCbeta fused M5 receptor assessed as increase in intracellular calcium level by Fluo-4-AM dye-based fluorescence assay
T2 sequence (whole entry): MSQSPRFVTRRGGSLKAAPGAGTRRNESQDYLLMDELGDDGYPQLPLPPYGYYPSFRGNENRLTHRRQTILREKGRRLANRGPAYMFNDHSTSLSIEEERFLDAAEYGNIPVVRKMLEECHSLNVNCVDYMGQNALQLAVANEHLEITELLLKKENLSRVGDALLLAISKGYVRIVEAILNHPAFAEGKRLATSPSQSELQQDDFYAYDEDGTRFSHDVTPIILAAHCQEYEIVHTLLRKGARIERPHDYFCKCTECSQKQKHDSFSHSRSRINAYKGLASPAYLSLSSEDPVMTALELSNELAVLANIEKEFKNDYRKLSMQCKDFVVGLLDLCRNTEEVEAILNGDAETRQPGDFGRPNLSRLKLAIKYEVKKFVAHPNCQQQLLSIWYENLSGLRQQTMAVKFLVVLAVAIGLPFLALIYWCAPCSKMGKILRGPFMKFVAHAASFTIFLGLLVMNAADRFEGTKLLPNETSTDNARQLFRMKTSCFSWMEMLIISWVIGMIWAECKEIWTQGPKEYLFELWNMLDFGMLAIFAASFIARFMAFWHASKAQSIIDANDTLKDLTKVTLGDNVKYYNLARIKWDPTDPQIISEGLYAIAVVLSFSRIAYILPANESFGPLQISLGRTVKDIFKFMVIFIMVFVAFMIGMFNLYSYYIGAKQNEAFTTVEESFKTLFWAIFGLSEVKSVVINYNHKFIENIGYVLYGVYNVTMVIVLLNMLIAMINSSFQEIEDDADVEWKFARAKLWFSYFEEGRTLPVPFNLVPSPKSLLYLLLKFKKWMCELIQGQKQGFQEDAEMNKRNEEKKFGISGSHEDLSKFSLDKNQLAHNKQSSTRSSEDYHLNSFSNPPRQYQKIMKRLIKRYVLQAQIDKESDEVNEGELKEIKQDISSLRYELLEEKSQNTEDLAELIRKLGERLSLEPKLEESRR
Procedure, shortened: (§2)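 Stable HEK293 line coexpressing mouse TRPC6 and M5 receptor, held under G418 and hygromycin B. Cells are loaded with Fluo4-AM or Fluo8-AM in 2 mM Ca2+ extracellular solution at pH 7.4 with 2 mM probenecid, and read at 32 °C as ΔF/F0.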

[5] = biological target: T3, Short transient receptor potential channel 6 (Mus musculus, UniProt Q61143); test: as §1; procedure, shortened: as §2
T3 sequence (Q61143 whole entry): T2 sequence (whole entry)

inhibition [1] [%]	Structure (SMILES)	Activity (HEK293 [2])	Activity (HEK293 [3])	Activity [4]	EC50 [5] [µM]
33	CCOC(=O)N1CCC(c2cc(O)n3nc(C)c(-c4ccc(C(F)(F)F)cc4)c3n2)CC1	–	–	–	–
–	CCOC(=O)N1CCC(c2cc(O)n3nc(C)c(-c4ccc(F)cc4)c3n2)CC1	Non-Toxic	Non-Toxic	Dose-dependent effect	7.2
13	Cc1nn2c(O)cc(C3CCN(C(=O)OCc4ccccc4)CC3)nc2c1-c1ccc(F)cc1	–	–	–	–
